Where a SMILES comes first, the peptide text is derived from it. [ ]: non-standard residue; d: D form. The star is where a group is joined. Tyr(Nα,Nα-allyl2) = C=CCN(CC=C)[C@@H](Cc1ccc(O)cc1)C(=O)*; Aib = CC(C)(N)C(=O)O
Key:
Cavia porcellus [1] = species: Cavia porcellus; assay: The compound was evaluated for antagonistic activity by incubating with the smooth muscle preparation (GPI) for 15 min prior to testing with morphine; format: functional, Muscle tissue
Summary of the method: (§1)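 Electrically stimulated guinea pig ileal longitudinal muscle or mouse vas deferens. Test ligand incubated 15 min before standard agonist challenge (morphine, ethylketazocine or DADLE). Ligand at 100 nM, or at 10, 20 or 30 nM when it had agonist activity, kept at or below its ED20.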

Mus musculus [2] = species: Mus musculus; assay: The compound was evaluated for antagonistic activity by incubating with the smooth muscle preparation (MVD) for 15 min prior to testing with morphine; format: functional, Muscle tissue; summary of the method: as §1
Cavia porcellus [3] = species: Cavia porcellus; assay: The compound was tested for opioid agonist activity against guinea pig ileal longitudinal muscle (GPI); format: functional, Muscle tissue
Summary of the method: (§2)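 Electrically stimulated guinea pig ileal longitudinal muscle and mouse vas deferens. For full agonists, 4-6 concentrations gave concentration-response curves compared with standard agonists in the same preparation. IC50 is the concentration giving a half-maximal response, with 95% confidence limits.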

Cavia porcellus [4] = species: Cavia porcellus; assay: The compound was evaluated for antagonistic activity by incubating with the smooth muscle preparation (GPI) for 15 min prior to testing with Ethylketazocine (EK); format: functional, Muscle tissue; summary of the method: as §1
Mus musculus [5] = species: Mus musculus; assay: The compound was tested for opioid agonist activity against mouse vas deferens (MVD); format: functional; summary of the method: as §2
Mus musculus [6] = species: Mus musculus; assay: The compound was evaluated for antagonistic activity by incubating with the smooth muscle preparation (MVD) for 15 min prior to testing with DADLE; format: functional, Muscle tissue; summary of the method: as §1
[7] = The compound was evaluated for binding affinity against Opioid receptor delta 1 in guinea pig brain membrane using [3H]- DPDPE as ligand
[8] = system: Delta-type opioid receptor; assay: Selectivity for kappa to delta opioid receptors was determined; conditions: Cavia porcellus
[9] = target: Mu-type opioid receptor (Cavia porcellus) (UniProt P97266); assay: Selectivity for mu to delta opioid receptors was determined
Sequence of Mu-type opioid receptor (Cavia porcellus) (P97266 whole entry): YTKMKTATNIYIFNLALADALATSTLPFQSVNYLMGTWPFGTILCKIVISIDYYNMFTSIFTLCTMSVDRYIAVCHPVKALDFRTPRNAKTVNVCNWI

Mus musculus [10] = species: Mus musculus; assay: The compound was evaluated for antinociceptive potency using abdominal stretch assay in mice; format: functional, Abdomen; parameters: unit not given here
Summary of the method: (§3)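 Mouse antinociception by abdominal stretch or tail flick assay. Test compound given icv. ED50 in nmol/mouse with 95% confidence limits.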

Mus musculus [11] = species: Mus musculus; assay: Antagonistic activity against morphine in smooth muscle preparation (MVD); format: functional, Muscle tissue; summary of the method: as §1
Mus musculus [12] = species: Mus musculus; assay: The compound was tested for antagonizing the antinociceptive potency of morphine using abdominal assay in mice.(values in the parenthesis indicate 95% confidence limits); format: functional, Abdomen
[13] = target: Kappa-type opioid receptor (Cavia porcellus, UniProt P41144); assay: The compound was evaluated for binding affinity against the opioid receptor kappa in guinea pig brain membranes using [3H]- U-69,593; format: cell membranes, Membrane
Sequence of Kappa-type opioid receptor (P41144 whole entry): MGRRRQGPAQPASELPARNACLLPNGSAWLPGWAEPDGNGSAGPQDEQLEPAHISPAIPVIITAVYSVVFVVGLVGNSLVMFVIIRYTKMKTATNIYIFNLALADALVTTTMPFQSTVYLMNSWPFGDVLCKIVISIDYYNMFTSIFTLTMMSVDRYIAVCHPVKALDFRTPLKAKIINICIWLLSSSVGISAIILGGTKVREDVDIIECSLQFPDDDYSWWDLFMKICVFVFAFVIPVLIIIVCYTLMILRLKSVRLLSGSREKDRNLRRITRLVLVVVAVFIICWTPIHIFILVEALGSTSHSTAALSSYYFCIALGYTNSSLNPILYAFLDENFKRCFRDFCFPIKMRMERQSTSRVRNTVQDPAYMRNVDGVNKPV
Summary of the method: (§4)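 Competition binding on guinea pig brain membranes. δ sites labelled with [3H]DPDPE, μ with [3H]DAMGO, κ with [3H]U69593. A footnote also describes κ labelling with [3H]ethylketazocine in the presence of 1 µM DAMGO.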

Mus musculus [14] = species: Mus musculus; assay: Effect of the opioid antagonist (beta-funaltrexamine, mu) on the antinociceptive potency using abdominal stretch assay in mice.; format: functional, Abdomen
Summary of the method: (§5)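 Mice pretreated sc with β-FNA 20 µmol/kg 24 h before, norBNI 12 µmol/kg 2 h before, or NTI 44 µmol/kg 0.5 h before. Test compound then given icv in the abdominal stretch or tail flick assay. ED50 ratio is pretreated ED50 divided by control ED50, with 95% confidence limits.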

Mus musculus [15] = species: Mus musculus; assay: Antagonistic activity against DADLE in smooth muscle preparation (MVD); format: functional, Muscle tissue; summary of the method: as §1
Mu-type opioid receptor [16] = target: T1, Mu-type opioid receptor (Cavia porcellus, UniProt P97266); assay: The compound was evaluated for binding affinity against Opioid receptor mu 1 in guinea pig brain membranes; format: cell membranes, Membrane; summary of the method: as §4
T1 sequence (P97266 whole entry): as the sequence (P97266 whole entry) above

Mus musculus [17] = species: Mus musculus; assay: Effect of the opioid antagonist (naltrindole, delta) on the antinociceptive potency using tail flick assay; format: functional; summary of the method: as §5
Mus musculus [18] = species: Mus musculus; assay: The compound was tested for antagonizing the antinociceptive potency of U-50,488H using abdominal assay in mice.(values in the parenthesis indicate 95% confidence limits); format: functional, Abdomen
Cavia porcellus [19] = species: Cavia porcellus; assay: Opiod agonistic activity against delta enriched smooth muscle preparation; format: functional; conditions: Muscle tissue
Mus musculus [20] = species: Mus musculus; assay: The compound was tested for antagonizing the antinociceptive potency of DPDPE using abdominal assay in mice.(values in the parenthesis indicate 95% confidence limits); format: functional, Abdomen
Mus musculus [21] = species: Mus musculus; assay: Effect of the opioid antagonist (norbinaltorphimine, kappa) on the antinociceptive potency using abdominal stretch assay in mice.; format: functional, Abdomen; summary of the method: as §5
Mus musculus [22] = species: Mus musculus; assay: The compound was tested for antagonizing the antinociceptive potency of DSLET using abdominal assay in mice.(values in the parenthesis indicate 95% confidence limits); format: functional, Abdomen
Cavia porcellus [23] = species: Cavia porcellus; assay: Antagonistic activity against morphine in guinea pig ileal longitudinal muscle (GPI); format: functional, Muscle tissue; summary of the method: as §1
Mus musculus [24] = species: Mus musculus; assay: Effect of the opioid antagonist (naltrindole, delta) on the antinociceptive potency using abdominal stretch assay in mice; format: functional, Abdomen; summary of the method: as §5
Mus musculus [25] = species: Mus musculus; assay: The compound was evaluated for antinociceptive potency using tail flick assay in mice; format: functional; summary of the method: as §3
Cavia porcellus [26] = species: Cavia porcellus; assay: Antagonistic activity against EK in guinea pig ileal longitudinal muscle (GPI); format: functional, Muscle tissue; summary of the method: as §1
Opioid receptor = Opioid receptor (Mus musculus, UniProt P42866+P32300+P33534); assay: Compound was tested for agonistic activity against the opioid receptor in electrically stimulated mouse vas deference; format: functional; summary of the method: as §2
Mus musculus [27] = species: Mus musculus; assay: The compound was tested for antagonizing the antinociceptive potency of DPDPE using abdominal assay in mice.; format: functional, Abdomen
Summary of the method: (§6)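 Mice, abdominal stretch assay. Agonist peak times after icv dosing: DSLET 10 min, DPDPE 20 min, U50488H 15 min, morphine 30 min. Read-out is the agonist ED50 ratio with 95% confidence limits.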

Cavia porcellus [28] = species: Cavia porcellus; assay: Opiod agonistic activity against delta enriched smooth muscle preparation.; format: functional; conditions: Muscle tissue
Mus musculus [29] = species: Mus musculus; assay: The compound was tested for antagonizing the antinociceptive potency of U-50,488H using abdominal assay in mice; format: functional, Abdomen; summary of the method: as §6
Mu-type opioid receptor [30] = target: T1, Mu-type opioid receptor; assay: The compound was evaluated for binding affinity against opioid receptor mu in guinea pig brain membranes using [3H]- DAMGO as ligand; format: cell membranes, Membrane; summary of the method: as §4
Mus musculus [31] = species: Mus musculus; assay: The compound was tested for antagonizing the antinociceptive potency of DSLET using abdominal assay in mice.; format: functional, Abdomen; summary of the method: as §6
Mus musculus [32] = species: Mus musculus; assay: Effect of the opioid antagonist (norbinaltorphimine, kappa) on the antinociceptive potency using tail flick assay in mice; format: functional
Summary of the method: (§7)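 Mice, tail flick assay. Antagonist given sc beforehand: beta-FNA 20 µmol/kg 24 h before, or norBNI 12 µmol/kg 2 h before. Test compound then given icv. ED50 ratio = ED50 of test compound in pretreated mice divided by control ED50, with 95% confidence limits.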

Mus musculus [33] = species: Mus musculus; assay: Effect of the opioid antagonist (beta-funaltrexamine, mu) on the antinociceptive potency using tail flick assay in mice.(values in the parenthesis indicate 95% confidence limits); format: functional; summary of the method: as §7
Mus musculus [34] = species: Mus musculus; assay: The compound was tested for antagonizing the antinociceptive potency of morphine using abdominal assay in mice; format: functional, Abdomen; summary of the method: as §6
Mus musculus [35] = species: Mus musculus; assay: The compound was evaluated for antinociceptive potency using abdominal stretch assay in mice.; format: functional, Abdomen; summary of the method: as §3

SMILES	Max response (Cavia porcellus [3]) [%]	Max response (Mus musculus [5]) [%]	Ratio [8]	Ratio [9]	ED50 (Mus musculus [10])	IC50 ratio (Mus musculus [11])	Ki [13] [nM]	IC50 ratio (Mus musculus [15])	IC50 ratio (Cavia porcellus [23])	ED50 (Mus musculus [25]) [nmol/mouse]	IC50 ratio (Cavia porcellus [26])	IC50 (Opioid receptor) [nM]	Ki (Mu-type opioid receptor [30]) [nM]	further results
CN1CC[C@]23c4c5ccc(O)c4O[C@H]2c2oc4ccccc4c2C[C@@]3(O)[C@H]1C5	23	41												IC50 ratio (Cavia porcellus [1]): 0.5; IC50 ratio (Mus musculus [2]): 0.8; IC50 ratio (Cavia porcellus [4]): 0.8; IC50 ratio (Mus musculus [6]): 10.2
C=CCN(CC=C)[C@@H](Cc1ccc(O)cc1)C(=O)NC(C)(C)C(=O)NC(C)(C)C(=O)N[C@@H](Cc1ccccc1)C(=O)N[C@@H](CC(C)C)C(=O)O ({Tyr(Nα,Nα-allyl2)}-[Aib][Aib]FL-OH)			> 29	> 29										Ki [7]: 35 nM
Oc1ccc2c3c1O[C@H]1c4[nH]c5ccccc5c4C[C@@]4(O)C(C2)NCC[C@]314	41		> 357	224	1.1	0.7	> 1000	0.9	0.7	10.9	0.8	124		ED50 ratio (Mus musculus [12]): 1.1; ED50 ratio (Mus musculus [14]): 0.9; Ki (Mu-type opioid receptor [16]): > 1000 nM; ED50 ratio (Mus musculus [17]): 1.6; ED50 ratio (Mus musculus [18]): 0.7; IC50 (Cavia porcellus [19]): 121 nM; ED50 ratio (Mus musculus [20]): 2.5; ED50 ratio (Mus musculus [21]): 1.6; ED50 ratio (Mus musculus [22]): 5.4; ED50 ratio (Mus musculus [24]): 1.2
Oc1ccc2c3c1O[C@H]1c4[nH]c5ccccc5c4C[C@@]4(O)[C@@H](C2)N(CCc2ccccc2)CC[C@]314	15				0.4	0.9	> 1000	0.6	0.8	2.2	0.8	171	> 1000	ED50 ratio (Mus musculus [27]): 1.4; ED50 ratio (Mus musculus [14]): 1.3; ED50 ratio (Mus musculus [17]): 3.2; IC50 (Cavia porcellus [28]): 76 nM; ED50 ratio (Mus musculus [21]): 5.5; ED50 ratio (Mus musculus [29]): 0.6; ED50 ratio (Mus musculus [31]): 2.8; ED50 ratio (Mus musculus [32]): 21.6; ED50 ratio (Mus musculus [24]): 4; ED50 ratio (Mus musculus [33]): 5.8; ED50 ratio (Mus musculus [34]): 0.4
Oc1ccc2c3c1O[C@H]1c4[nH]c5ccccc5c4C[C@H]4[C@@H](C2)N(C/C=C/c2ccccc2)CC[C@]314	2	19	> 9	> 9			> 1000						> 1000	IC50 ratio (Cavia porcellus [1]): 0.8; IC50 ratio (Mus musculus [2]): 1.1; IC50 ratio (Cavia porcellus [4]): 0.9; IC50 ratio (Mus musculus [6]): 0.8
CN1CC[C@]23c4c5ccc(O)c4O[C@H]2c2[nH]c4ccccc4c2C[C@H]3[C@H]1C5	9	34				0.9		4.2	1		0.5			
CSCC[C@H](NC(=O)[C@H](Cc1ccc(O)cc1)NC(=O)CNC(=O)CNC(=O)[C@H](Cc1ccccc1)NC(=O)[C@H](CC(C)C)NC(=O)[C@H](N)CO)C(=O)N[C@H](C(=O)O)[C@@H](C)O					0.0032					0.45				
Oc1ccc2c3c1O[C@H]1c4[nH]c5ccccc5c4C[C@H]4[C@@H](C2)N(CCc2ccccc2)CC[C@]314	1900		120	8		0.9	2620	0.6	0.8	6.3	0.9	179	173	IC50 (Cavia porcellus [19]): 174 nM
Oc1ccc2c3c1O[C@H]1c4[nH]c5ccccc5c4C[C@@]4(O)[C@@H](C2)N(CC2CC2)CC[C@]314 [NALTRINDOLE]														ED50 (Mus musculus [35]): 0.04 nM
Oc1ccc2c3c1O[C@H]1c4[nH]c5ccccc5c4C[C@H]4C(C2)NCC[C@]314	20		176	71		1	5.3	0.8	0.6		1.3	85	375	
CN1CC[C@]23c4c5ccc(O)c4O[C@H]2c2c(c4ccccc4n2C)C[C@@]3(O)[C@H]1C5	9	23			0.01	1		1.2	0.7		0.5			
CN1CC[C@]23c4c5ccc(O)c4O[C@H]2c2[nH]c4ccccc4c2C[C@@]3(O)[C@H]1C5 [OXYMORPHINDOLE]	12	65	6380	669		0.9		1.3	0.9		0.9			Ki [7]: 0.7 nM; ED50 (Mus musculus [35]): 0.019 nM

From ChEMBL document CHEMBL1125360 (J Med Chem, 1992)
